Source: PubChem BioAssay
NR2E3 ag-1 = agonists of human nuclear receptor NR2E3; GST-NR2E3/biotin-RetCOR TR-FRET, 1536-well; hit rate 0.12% among 320,000; Q9Y5X4; inhibition of corepressor binding, % at 4.78 µM;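 active = percent inhibition above the cutoff of mean plus 3 SD of all tested compounds, set per screening campaign, cut at about 20% in these data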;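 note: 0% = DMSO wells and 100% = biotin wells as full block of FRET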
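Material: NR2E3–RetCOR corepressor complex / Amount: 1.35 nM GST-NR2E3 / Medium: Tris pH 7.5 / Compound: single nominal compound dose of 4.8 µM / Incubation: 5 h at 4 °C / Technique: TR-FRET, Eu(K)-anti-GST donor, streptavidin-D2 acceptor, ex 340, em 617/671 nm / Read-out basis: percent loss of FRET ratio relative to control wells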
NR2E3 ag-2 = human photoreceptor-specific nuclear receptor agonism; Q9Y5X4; CHO-S Gal4-NCOR/VP16-NR2E3 two-hybrid, luciferase; inhibition of corepressor binding, % at 3.98 µM; hit rate 0.35% among 360,000;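 active = inhibition above the mean of all tested compounds plus 3 SD, cut at about 70% in these data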;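 note: 0% = DMSO with NR2E3 transfected cells and 100% = cells lacking NR2E3 construct; higher means lower luciferase signal from less NR2E3 corepressor binding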
PG9 binder = PG9 antibody binding by small molecule; TR-FRET gp120-PG9 antibody binding; inhibition, % at 6.7 µM; hit rate 0.43% among 360,000; in the data active = inhibition above about 8.5%
Rev-erbA mod = modulates human Rev-erb alpha binding to DNA; P20393; Rev-erbα–FITC-DNA binding, fluorescence polarization, 90 min; activity, % at 10 µM; hit rate 0.79% among 370,000;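 active = activity above about 14%, limit read from the data; passing the limit was not always enough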;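 note: 0% = DMSO wells with 35 nM protein and 100% = DMSO wells with 750 nM protein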
Neddylation inh = inhibitors of human cullin neddylation; P61081+Q13564; TR-FRET cullin neddylation, biochemical; calls only at 25 µM; hit rate 0.58% among 360,000; AID 651699; in the data active = inhibition above about 36%
Target sequence (P61081 whole entry, looked up): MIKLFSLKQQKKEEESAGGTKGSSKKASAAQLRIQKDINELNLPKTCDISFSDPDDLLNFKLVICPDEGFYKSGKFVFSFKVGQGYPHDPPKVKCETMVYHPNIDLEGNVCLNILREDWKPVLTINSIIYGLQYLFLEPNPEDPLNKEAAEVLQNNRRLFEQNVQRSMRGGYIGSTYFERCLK
Target sequence (Q13564 whole entry, looked up): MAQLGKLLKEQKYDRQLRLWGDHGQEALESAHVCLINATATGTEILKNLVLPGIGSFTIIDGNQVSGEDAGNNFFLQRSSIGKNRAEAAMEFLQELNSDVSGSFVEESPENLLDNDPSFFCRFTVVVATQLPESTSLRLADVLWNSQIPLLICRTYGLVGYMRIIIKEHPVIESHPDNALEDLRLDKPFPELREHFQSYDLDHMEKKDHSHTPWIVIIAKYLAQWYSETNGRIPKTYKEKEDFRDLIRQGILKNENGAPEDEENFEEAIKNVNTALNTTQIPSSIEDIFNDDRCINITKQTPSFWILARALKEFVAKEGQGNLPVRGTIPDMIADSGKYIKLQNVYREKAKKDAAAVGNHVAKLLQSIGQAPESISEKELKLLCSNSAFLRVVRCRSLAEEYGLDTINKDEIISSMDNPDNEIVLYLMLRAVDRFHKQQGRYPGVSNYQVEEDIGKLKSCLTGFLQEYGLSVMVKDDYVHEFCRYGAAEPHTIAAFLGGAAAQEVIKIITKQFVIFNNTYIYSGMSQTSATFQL
NR2E3 ag confirm = confirmation of human NR2E3 agonists; shares compounds with NR2E3 ag-2; CHO-S mammalian two-hybrid NR2E3-NCOR, luciferase luminescence; inhibition, % at 3.98 µM; hit rate 51% among 2,300; AID 624378;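 active = average inhibition above a cutoff equal to the mean inhibition of all tested compounds plus one SD, cut at about 70% in these data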;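 note: 0% = DMSO in NR2E3 cells and 100% = DMSO in cells lacking NR2E3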
GAL4-VP16 luc = GAL4-VP16 reporter inhibition in NR2E3 agonist counterscreen | shares compounds with NR2E3 ag-2 | CHO-S GAL4-VP16 luciferase reporter, luminescence | inhibition, % at 3.98 µM | hit rate 29% among 2,300 | AID 624379;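 active = mean inhibition above a cutoff equal to the average over all tested compounds plus one standard deviation, cut at about 70% in these data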;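 note: luciferase from a UAS reporter driven by GAL4-VP16 transactivation; 0% = DMSO with VP16-transfected cells and 100% = DMSO with cells lacking VP16; higher means less reporter light so more repression of VP16 activity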
PG9 binder conf = confirmation of small molecules binding HIV-1 gp120 antibody PG9; shares compounds with PG9 binder; TR-FRET PG9 antibody binding, biochemical; inhibition, % at 6.7 µM; hit rate 90% among 1,500; in the data active = inhibition above about 9%
PGV04 Ab binding = counter-screen for PG9 binders: binding control antibody PGV04 | shares compounds with PG9 binder | TR-FRET PGV04 antibody-gp120 binding, biochemical | inhibition, % at 6.7 µM | hit rate 95% among 1,500 | AID 651604; in the data active = inhibition above about 9.5%
PG9 binder DR = small molecules binding HIV-1 gp120 antibody PG9 | shares compounds with PG9 binder | TR-FRET PG9 antibody-gp120 binding inhibition | IC50, µM | 95 tested, under 10 active | AID 651848; in the data active = IC50 below about 10 µM
PGV04 binding DR = PGV04 binding, dose response counter-screen. IC50, µM. shares compounds with PG9 binder. hit rate 20% among 95. TR-FRET binding to control antibody PGV04
PG126 binding DR = PG126 binding, dose response counter-screen | shares compounds with PG9 binder | TR-FRET binding to antibody PG126, counterscreen | IC50, µM | hit rate 20% among 95 | AID 651939
NR1D1 mod conf = confirmation of modulators of human Rev-erb alpha DNA binding. hit rate 61% among 3,000. shares compounds with Rev-erbA mod. activation, % at 25 µM. Rev-erb alpha FITC-DNA binding, fluorescence polarization, 90 min. AID 1259319;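 active = activation at or above a set limit, or at least 3 SD above the negative control mean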;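 note: 0% = 35 nM protein with DMSO and 100% = 750 nM protein high control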
RORg DNA counter = affects RORgamma DNA binding in a Rev-erb alpha counter-screen. IC50, µM. shares compounds with Rev-erbA mod. AID 1259320. hit rate 8% among 910. purified RORgamma protein-FITC-DNA binding, fluorescence polarization;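 active = Compounds whose fitted half-maximal concentration for disrupting protein-DNA binding is below 10 micromolar; the record names Rev-erb in its text, so the target is in doubt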
* hit, by the source's call; i = inactive; . = not tested or not shown. An excerpt weighted towards active compounds, which were near 2% of everything screened. Cut-off read from the data, not from the text of the source, unless noted: active = IC50 below about 9 µM; inactive = the rest.

SMILES	NR2E3 ag-1	NR2E3 ag-2	PG9 binder	Rev-erbA mod	Neddylation inh	PG9 binder conf	PGV04 Ab binding	others
COc1ccc2c(c1)C1OCCC1C(c1ccco1)N2 (centres undefined)	0	-98	.	.	.	.	.
COc1cc(OC)cc(-c2c(Sc3ccccc3)c3cc(-c4ccc5c(c4)OCCO5)ccc3n2C)c1	.	-31	45*	23*	i	55*	73*	NR1D1 mod conf=21*
Cc1ccc(NC(=O)CN(C)C(=O)COc2ncnc3ccc(Br)cc23)cc1	0	-22	21*	21*	i	9.1*	8	PG9 binder DR=i;PGV04 binding DR=i;PG126 binding DR=i;NR1D1 mod conf=17*
COc1ccc(CCNC(=O)Nc2ccc3c(c2)[C@@]2(CC(=O)N(CC(C)C)C2c2ccccc2)C(=O)N3C)cc1OC (some centres undefined)	.	.	.	2	.	.	.
COc1ccccc1CNc1nc(NCc2ccccc2)nc2ccsc12	.	62	1	-4	i	.	.	NR2E3 ag confirm=52;GAL4-VP16 luc=49
C[C@H](Cc1cc2c(c(C(N)=O)c1)N(CCCO)CC2)NCCOc1ccccc1OCC(F)(F)F	.	.	.	-7	.	.	.
N=c1oc2ccccc2cc1-c1nc(-c2ccc(Cl)cc2)cs1	2	4	10*	1	.	8.8*	13*
COc1ccc(-c2cc(C(F)(F)F)c3c(N)c(C(=O)NCCSC)sc3n2)cc1	0	-2	3	-4	.	.	.
COc1ccccc1-n1ccnc(SCC(=O)NCCc2ccccc2)c1=O	-3	8	-1	-1	i	.	.
C=CCOC(=O)c1sc(NC(=O)c2ccc(OC)cc2)nc1C	2	-15	18*	39*	i	22*	39*	NR1D1 mod conf=25*
O=C1c2ccccc2S(=O)(=O)N1Cc1nnc(-c2ccccc2Br)o1	.	-28	0	0	i	.	.
Cc1cc(C)c(C#N)c(SCC(=O)N2CCCCC2)n1	1	-24	0	-1	i	.	.
CSc1nc(-c2ccc(Cl)cc2)c(C#N)c(=O)[nH]1	12	-27	4	-4	i	.	.
CC(=O)N1CC(C)Sc2ccc(S(=O)(=O)NCc3ccc(Cl)cc3)cc21 (centres undefined)	5	48	0	-2	i	.	.	NR2E3 ag confirm=42;GAL4-VP16 luc=42
O=C(CSc1nnnn1-c1ccccc1)Nc1nsc(-c2ccc(Cl)cc2)n1	-135	70	8	26*	i	.	.	NR2E3 ag confirm=98*;GAL4-VP16 luc=38;NR1D1 mod conf=43*
CCCc1nc(SCC(=O)Nc2nnc(CC)s2)c2c(C)c(C)sc2n1	1	1	12*	26*	i	18*	16*	PG9 binder DR=>67;PGV04 binding DR=i;PG126 binding DR=i;NR1D1 mod conf=15
COc1cccc(-c2ccc(C#N)c(SCC(=O)NCCc3cccc(Cl)c3)n2)c1	13	0	22*	34*	i	24*	43*	NR1D1 mod conf=23*
CC(CCCC(C)(C)O)NC(=O)c1cc(COc2ccc3ncccc3c2)on1 (centres undefined)	0	62	0	1	i	.	.	NR2E3 ag confirm=88*;GAL4-VP16 luc=75*
COC(=O)Cc1ccc(NC(=O)c2ccc(C(C)(C)C)cc2)cc1	0	56	1	1	i	.	.	NR2E3 ag confirm=58;GAL4-VP16 luc=49
Oc1[nH]c2ccc(Br)cc2c1N=NC(=S)N1CCOCC1	1	98*	-1	19*	i	.	.	NR2E3 ag confirm=90*;GAL4-VP16 luc=44;NR1D1 mod conf=24*
CCN1/C(=C/c2ccc3cccc(C)c3[n+]2CC)Sc2ccccc21	-6	86*	-8	48*	i	.	.	NR2E3 ag confirm=97*;GAL4-VP16 luc=85*;NR1D1 mod conf=71*;RORg DNA counter=>40
COc1cccc(NC(=O)CSc2nc3ncc(Br)cc3[nH]2)c1	0	66	22*	104*	i	7	11*	NR2E3 ag confirm=80*;GAL4-VP16 luc=33;NR1D1 mod conf=101*;RORg DNA counter=i
Cc1cc(C(=O)CSc2nc3ccccc3c(=O)n2C)c(C)n1Cc1ccc2c(c1)OCO2	-4	69	2	42*	i	.	.	NR2E3 ag confirm=95*;GAL4-VP16 luc=76*;NR1D1 mod conf=6
Cc1[nH]c2ccccc2c(=O)c1C(=O)/C=C/c1ccccc1	-4	65	0	2	i	.	.	NR2E3 ag confirm=30;GAL4-VP16 luc=60
CCN=C1SC(C(N)=O)CC(=O)N1CC (centres undefined)	3	10	9.0*	-6	i	-1	18*
SMILES	NR2E3 ag-1	NR2E3 ag-2	PG9 binder	Rev-erbA mod	Neddylation inh	PG9 binder conf	PGV04 Ab binding	others
Cc1ccc2cc(C#N)c(SCC(=O)NNC(=O)Cc3ccccc3)nc2c1	.	0	20*	52*	i	38*	41*	NR1D1 mod conf=44*;RORg DNA counter=>40
O=C(NC(=S)N(Cc1ccccc1)Cc1ccccc1)c1ccccc1F	3	65	0	-5	i	.	.	NR2E3 ag confirm=21;GAL4-VP16 luc=21
O=C(C(=O)N1CCCCCC1)c1c[nH]c2ccccc12	.	-13	-2	4	i	.	.
CCOc1ccc(C)cc1-n1nc2ccccc2n1	1	-25	2	1	i	.	.
O=C(CN1CCCCC1)Nc1c2c(nc3ccccc13)N(c1ccccc1)CC2	-11	6	48*	109*	.	72*	79*	NR1D1 mod conf=75*;RORg DNA counter=>40
CCCCCC[n+]1ccccc1/C=C/c1ccc(N(C)C)cc1	.	88*	-11	34*	i	.	.	NR2E3 ag confirm=98*;GAL4-VP16 luc=80*;NR1D1 mod conf=37*;RORg DNA counter=i
CCOC(=O)CSc1nc2cc(OCC)ccc2cc1C#N	2	-114	28*	83*	i	38*	58*	NR1D1 mod conf=72*;RORg DNA counter=>40
O=C(Nc1ccccc1)c1ccc(COc2ccccc2)cc1	2	-26	13*	4	i	12*	16*
COc1ccc(C(=O)Nc2nnc(Cc3cccs3)s2)cc1OC	12	63	33*	46*	i	45*	75*	NR2E3 ag confirm=62;GAL4-VP16 luc=23;NR1D1 mod conf=47*;RORg DNA counter=>40
